In ChEMBL document CHEMBL1671716, “Antimicrobial susceptibility patterns for recent clinical isolates of anaerobic bacteria in South Korea” (2010):
≈ marks a conversion by molar mass, not a printed value.

What was measured:
Hoylesella oralis [1] = assay: Antimicrobial activity against Prevotella oralis assessed as percent resistant isolates after 48 hrs by agar dilution method; type: functional
Outline: (§1)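 CLSI agar dilution on recent Korean clinical anaerobe isolates. Inoculum 10^5 CFU per spot by replicator. Plates incubated in an anaerobic chamber at 37°C for 48 h. For piperacillin plus tazobactam, tazobactam was held constant at 4 μg/ml. Resistance and susceptibility rates derived from MICs.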

[2] = system: Bacteroides thetaiotaomicron; assay: Antimicrobial activity against Bacteroides thetaiotaomicron after 48 hrs by agar dilution method; type: functional
Outline: (§2)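 MICs on clinical anaerobe isolates by the CLSI agar dilution method. Inoculum of 10^5 CFU applied with a Steers replicator. Plates incubated 48 h at 37°C in an anaerobic chamber.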

Finegoldia magna [3] = assay: Antimicrobial activity against Finegoldia magna after 48 hrs by agar dilution method; type: functional
Outline: (§3)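 CLSI agar dilution (M11-A7); inoculum 10^5 CFU applied by replicator; plates incubated anaerobically 48 h at 37°C. For piperacillin-tazobactam, tazobactam held constant at 4 μg/ml.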

[4] = system: Porphyromonas asaccharolytica; assay: Antimicrobial activity against Porphyromonas asaccharolytica after 48 hrs by agar dilution method; type: functional; outline: as §3
[5] = system: Bacteroides thetaiotaomicron; assay: Antimicrobial activity against Bacteroides thetaiotaomicron assessed as percent susceptible isolates after 48 hrs by agar dilution method; type: functional
Bacteroides ovatus [6] = assay: Antimicrobial activity against Bacteroides ovatus after 48 hrs by agar dilution method; type: functional; outline: as §2
Hoylesella oralis [7] = assay: Antimicrobial activity against Prevotella oralis assessed as percent susceptible isolates after 48 hrs by agar dilution method; type: functional
Outline: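 CLSI agar dilution MIC testing of clinical isolates. 10^5 CFU spotted by replicator, plates incubated 48 h at 37°C in an anaerobic chamber. Susceptibility rates derived from the MICs.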

Phocaeicola vulgatus [8] = assay: Antimicrobial activity against Bacteroides vulgatus assessed as percent susceptible isolates after 48 hrs by agar dilution method; type: functional
Bacteroides caccae [9] = assay: Antimicrobial activity against Bacteroides caccae assessed as percent susceptible isolates after 48 hrs by agar dilution method; type: functional
Prevotella bivia [10] = assay: Antimicrobial activity against Prevotella bivia after 48 hrs by agar dilution method; type: functional; outline: as §3
Bacteroides ovatus [11] = assay: Antimicrobial activity against Bacteroides ovatus assessed as percent resistant isolates after 48 hrs by agar dilution method; type: functional; outline: as §1
Parvimonas micra = assay: Antimicrobial activity against Peptostreptococcus micros after 48 hrs by agar dilution method; type: functional; outline: as §3
Clostridioides difficile [12] = assay: Antimicrobial activity against Clostridium difficile after 48 hrs by agar dilution method; type: functional
Actinomyces naeslundii = assay: Antimicrobial activity against Actinomyces naeslundii after 48 hrs by agar dilution method; type: functional; outline: as §2
Schaalia odontolytica = assay: Antimicrobial activity against Actinomyces odontolyticus assessed as percent susceptible isolates after 48 hrs by agar dilution method; type: functional
Bacteroides caccae [13] = assay: Antimicrobial activity against Bacteroides caccae assessed as percent resistant isolates after 48 hrs by agar dilution method; type: functional; outline: as §1
[14] = system: Bifidobacterium adolescentis; assay: Antimicrobial activity against Bifidobacterium adolescentis after 48 hrs by agar dilution method; type: functional; outline: as §2
Finegoldia magna [15] = assay: Antimicrobial activity against Finegoldia magna assessed as percent susceptible isolates after 48 hrs by agar dilution method; type: functional; outline: as §3
Prevotella buccae [16] = assay: Antimicrobial activity against Prevotella buccae assessed as percent resistant isolates after 48 hrs by agar dilution method; type: functional, Segatella buccae; outline: as §1
[17] = system: Parabacteroides distasonis; assay: Antimicrobial activity against Bacteroides distasonis assessed as percent resistant isolates after 48 hrs by agar dilution method; type: functional; outline: as §1
[18] = system: Peptostreptococcus anaerobius; assay: Antimicrobial activity against Peptostreptococcus anaerobius assessed as percent susceptible isolates after 48 hrs by agar dilution method; type: functional; outline: as §1
Fusobacterium nucleatum = assay: Antimicrobial activity against Fusobacterium nucleatum after 48 hrs by agar dilution method; type: functional; outline: as §3
Anaerococcus prevotii = assay: Antimicrobial activity against Anaerococcus prevotii after 48 hrs by agar dilution method; type: functional; outline: as §2
Bifidobacterium sp. [19] = assay: Antimicrobial activity against Bifidobacterium sp. assessed as percent susceptible isolates after 48 hrs by agar dilution method; type: functional; outline: as §3
Eggerthella lenta = assay: Antimicrobial activity against Eubacterium lentum assessed as percent susceptible isolates after 48 hrs by agar dilution method; type: functional; outline: as §3
[20] = system: Parabacteroides distasonis; assay: Antimicrobial activity against Bacteroides distasonis assessed as percent susceptible isolates after 48 hrs by agar dilution method; type: functional
Clostridioides difficile [21] = assay: Antimicrobial activity against Clostridium difficile assessed as percent susceptible isolates after 48 hrs by agar dilution method; type: functional
Prevotella buccae [22] = assay: Antimicrobial activity against Prevotella buccae assessed as percent susceptible isolates after 48 hrs by agar dilution method; type: functional, Segatella buccae; outline: as §3
Prevotella intermedia [23] = assay: Antimicrobial activity against Prevotella intermedia assessed as percent resistant isolates after 48 hrs by agar dilution method; type: functional; outline: as §1
Eubacterium sp. = assay: Antimicrobial activity against Eubacterium sp. assessed as percent susceptible isolates after 48 hrs by agar dilution method; type: functional; outline: as §3
[24] = system: Peptostreptococcus anaerobius; assay: Antimicrobial activity against Peptostreptococcus anaerobius after 48 hrs by agar dilution method; type: functional; outline: as §3
[25] = system: Bifidobacterium adolescentis; assay: Antimicrobial activity against Bifidobacterium adolescentis assessed as percent susceptible isolates after 48 hrs by agar dilution method; type: functional
Prevotella intermedia [26] = assay: Antimicrobial activity against Prevotella intermedia after 48 hrs by agar dilution method; type: functional; outline: as §3
Clostridium perfringens = assay: Antimicrobial activity against Clostridium perfringens after 48 hrs by agar dilution method; type: functional
Finegoldia magna [27] = assay: Antimicrobial activity against Finegoldia magna assessed as percent resistant isolates after 48 hrs by agar dilution method; type: functional; outline: as §1
Bacteroides fragilis = assay: Antimicrobial activity against Bacteroides fragilis assessed as percent susceptible isolates after 48 hrs by agar dilution method; type: functional
Prevotella bivia [28] = assay: Antimicrobial activity against Prevotella bivia assessed as percent resistant isolates after 48 hrs by agar dilution method; type: functional; outline: as §1
Schaalia meyeri = assay: Antimicrobial activity against Actinomyces meyeri assessed as percent susceptible isolates after 48 hrs by agar dilution method; type: functional
Bifidobacterium sp. [29] = assay: Antimicrobial activity against Bifidobacterium sp. after 48 hrs by agar dilution method; type: functional; outline: as §2
Fusobacterium necrogenes = assay: Antimicrobial activity against Fusobacterium necrogenes after 48 hrs by agar dilution method; type: functional; outline: as §3
Prevotella buccae [30] = assay: Antimicrobial activity against Prevotella buccae after 48 hrs by agar dilution method; type: functional; conditions: Segatella buccae; outline: as §3
Phocaeicola vulgatus [31] = assay: Antimicrobial activity against Bacteroides vulgatus after 48 hrs by agar dilution method; type: functional; outline: as §2

Cc1ncc([N+](=O)[O-])n1CCO [METRONIDAZOLE]
Activity (Hoylesella oralis [1]): 0% | MIC50 [2]: 2 µg/mL (≈ 11.7 µM) | MIC90 [2]: 2 µg/mL (≈ 11.7 µM) | MIC (Finegoldia magna [3]): 0.5 µg/mL (≈ 2.92 µM) | MIC50 (Finegoldia magna [3]): 0.5 µg/mL (≈ 2.92 µM) | MIC90 (Finegoldia magna [3]): 1 µg/mL (≈ 5.84 µM) | MIC [4]: 0.13 µg/mL (≈ 0.76 µM) | Activity [5]: 100% | MIC50 (Bacteroides ovatus [6]): 2 µg/mL (≈ 11.7 µM) | MIC90 (Bacteroides ovatus [6]): 2 µg/mL (≈ 11.7 µM) | Activity (Hoylesella oralis [7]): 100% | Activity (Phocaeicola vulgatus [8]): 100% | Activity (Bacteroides caccae [9]): 100% | MIC50 (Prevotella bivia [10]): 4 µg/mL (≈ 23.4 µM) | MIC90 (Prevotella bivia [10]): 8 µg/mL (≈ 46.7 µM) | Activity (Bacteroides ovatus [11]): 0% | MIC50 (Parvimonas micra): 0.5 µg/mL (≈ 2.92 µM) | MIC90 (Parvimonas micra): 1 µg/mL (≈ 5.84 µM) | MIC50 (Clostridioides difficile [12]): 1 µg/mL (≈ 5.84 µM) | MIC90 (Clostridioides difficile [12]): 1 µg/mL (≈ 5.84 µM) | MIC50 (Actinomyces naeslundii): 16 µg/mL (≈ 93.5 µM) | MIC90 (Actinomyces naeslundii): > 128 µg/mL | Activity (Schaalia odontolytica): 46% | Activity (Bacteroides caccae [13]): 0% | MIC50 [14]: 16 µg/mL (≈ 93.5 µM) | MIC90 [14]: > 128 µg/mL | Activity (Finegoldia magna [15]): 100% | Activity (Prevotella buccae [16]): 0% | Activity [17]: 0% | Activity [18]: 100% | MIC (Fusobacterium nucleatum): 0.13 µg/mL (≈ 0.76 µM) | MIC50 (Anaerococcus prevotii): 1 µg/mL (≈ 5.84 µM) | MIC90 (Anaerococcus prevotii): 1 µg/mL (≈ 5.84 µM) | Activity (Bifidobacterium sp. [19]): 46% | Activity (Eggerthella lenta): 46% | Activity [20]: 100% | Activity (Clostridioides difficile [21]): 100% | Activity (Prevotella buccae [22]): 100% | Activity (Prevotella intermedia [23]): 0% | Activity (Eubacterium sp.): 46% | MIC50 [24]: 0.5 µg/mL (≈ 2.92 µM) | MIC90 [24]: 1 µg/mL (≈ 5.84 µM) | Activity [25]: 46% | MIC (Prevotella intermedia [26]): 0.5 µg/mL (≈ 2.92 µM) | MIC50 (Prevotella intermedia [26]): 0.5 µg/mL (≈ 2.92 µM) | MIC90 (Prevotella intermedia [26]): 2 µg/mL (≈ 11.7 µM) | MIC (Clostridium perfringens): 0.02 µg/mL (≈ 0.117 µM) | MIC50 (Clostridium perfringens): 0.03 µg/mL (≈ 0.175 µM) | MIC90 (Clostridium perfringens): 0.06 µg/mL (≈ 0.351 µM) | Activity (Finegoldia magna [27]): 0% | Activity (Bacteroides fragilis): 100% | Activity (Prevotella bivia [28]): 0% | Activity (Schaalia meyeri): 46% | MIC50 (Bifidobacterium sp. [29]): 16 µg/mL (≈ 93.5 µM) | MIC90 (Bifidobacterium sp. [29]): > 128 µg/mL | MIC (Fusobacterium necrogenes): 0.13 µg/mL (≈ 0.76 µM) | MIC50 (Prevotella buccae [30]): 4 µg/mL (≈ 23.4 µM) | MIC90 (Prevotella buccae [30]): 8 µg/mL (≈ 46.7 µM) | MIC50 (Phocaeicola vulgatus [31]): 2 µg/mL (≈ 11.7 µM) | MIC90 (Phocaeicola vulgatus [31]): 2 µg/mL (≈ 11.7 µM)
